{"source": "ChEMBL document CHEMBL1177712", "about": "“Synthesis and characterization of in vitro and in vivo profiles of hydroxybupropion analogues: aids to smoking cessation” (J Med Chem, 2010)", "key": {"Mus musculus [1]": {"test_system": "Mus musculus", "assay": "Toxicity in sc dosed ICR mouse assessed occurrence of sedation", "format": "organism-based", "conditions": "in vivo"}, "[2]": {"biological_target": "Sodium-dependent dopamine transporter (Homo sapiens, UniProt Q01959)", "sequence (Q01959 whole entry)": "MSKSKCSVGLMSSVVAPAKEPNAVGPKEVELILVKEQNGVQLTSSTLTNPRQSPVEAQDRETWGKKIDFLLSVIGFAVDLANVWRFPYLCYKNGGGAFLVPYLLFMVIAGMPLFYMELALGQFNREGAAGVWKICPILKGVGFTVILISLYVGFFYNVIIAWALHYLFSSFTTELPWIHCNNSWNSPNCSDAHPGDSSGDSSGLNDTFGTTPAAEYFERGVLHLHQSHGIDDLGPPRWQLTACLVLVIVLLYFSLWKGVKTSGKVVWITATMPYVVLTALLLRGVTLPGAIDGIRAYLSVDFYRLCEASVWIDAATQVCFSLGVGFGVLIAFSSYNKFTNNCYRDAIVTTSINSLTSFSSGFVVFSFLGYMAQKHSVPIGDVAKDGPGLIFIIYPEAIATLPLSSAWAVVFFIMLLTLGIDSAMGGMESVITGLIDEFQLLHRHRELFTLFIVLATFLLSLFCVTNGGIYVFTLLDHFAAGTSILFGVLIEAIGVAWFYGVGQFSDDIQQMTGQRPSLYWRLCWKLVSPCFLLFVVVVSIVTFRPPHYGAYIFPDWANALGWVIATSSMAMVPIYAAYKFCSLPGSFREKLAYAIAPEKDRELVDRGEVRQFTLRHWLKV", "assay": "Inhibition of [3H]dopamine reuptake at human DAT expressed in HEK293 cells after 90 mins by scintillation counting", "format": "cell-based", "method_in_brief": "(§1)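 Uptake of [³H]DA or [³H]NE was measured in HEK293 cells stably expressing human DAT or NET. Values are from three independent experiments, each run in triplicate.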"}, "[3]": {"biological_target": "Sodium-dependent serotonin transporter (Homo sapiens, UniProt P31645)", "sequence (P31645 whole entry)": "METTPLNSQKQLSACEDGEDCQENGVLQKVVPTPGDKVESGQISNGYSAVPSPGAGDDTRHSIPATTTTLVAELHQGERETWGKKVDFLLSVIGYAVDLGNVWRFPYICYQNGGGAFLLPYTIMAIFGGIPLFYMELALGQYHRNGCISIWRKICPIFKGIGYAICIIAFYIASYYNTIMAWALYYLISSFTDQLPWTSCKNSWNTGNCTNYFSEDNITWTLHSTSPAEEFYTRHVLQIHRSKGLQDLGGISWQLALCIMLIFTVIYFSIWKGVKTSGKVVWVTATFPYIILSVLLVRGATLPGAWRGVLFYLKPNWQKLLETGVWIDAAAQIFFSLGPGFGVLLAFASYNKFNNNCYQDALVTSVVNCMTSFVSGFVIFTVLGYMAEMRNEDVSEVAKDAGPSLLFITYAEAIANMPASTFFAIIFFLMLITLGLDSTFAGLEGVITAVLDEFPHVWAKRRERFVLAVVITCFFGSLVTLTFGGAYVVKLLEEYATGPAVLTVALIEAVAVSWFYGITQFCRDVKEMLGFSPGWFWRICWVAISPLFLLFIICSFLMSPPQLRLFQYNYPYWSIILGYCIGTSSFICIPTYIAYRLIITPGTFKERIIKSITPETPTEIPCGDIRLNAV", "assay": "Inhibition of [3H]serotonin reuptake at human SERT expressed in HEK293 cells after 90 mins by scintillation counting", "format": "cell-based"}, "Mus musculus [4]": {"test_system": "Mus musculus", "assay": "Smoke cessation activity in sc dosed ICR mouse assessed as inhibition of nicotine-induced increase in locomotor activity administered 15 mins before nicotine challenge measured after 5 mins of nicotine infusion", "format": "functional, organism-based"}, "[5]": {"biological_target": "Neuronal acetylcholine receptor; alpha4/beta2 (Homo sapiens, UniProt P17787+P43681)", "assay": "Agonist activity at alpha4beta2 nicotinic receptor in human SH-EP1 cells assessed as induction of radiolabeled Rb+ influx at 0.005 to 100 uM by liquid scintillation counting", "format": "functional, cell-based", "method_in_brief": "(§2)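 Cells were labelled with ⁸⁶Rb⁺ for at least 4 h, then exposed for 5 min in efflux buffer (pH 7.4) to test ligand alone at ~5 nM to 100 μM. The lines were TE671/RD (muscle α1β1γδ), SH-SY5Y (α3β4*) and transfected SH-EP1-hα4β2 or -hα4β4. Efflux was Cerenkov-counted. Non-specific efflux was subtracted, and results were normalized to specific efflux from carbamylcholine (1 mM; 3 mM for SH-SY5Y).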"}, "Mus musculus [6]": {"test_system": "Mus musculus", "assay": "Smoke cessation activity in sc dosed ICR mouse assessed as inhibition of nicotine-induced hypothermia administered 15 mins before nicotine challenge measured after 30 mins of nicotine infusion", "format": "functional, organism-based", "method_in_brief": "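Male ICR mice (20–25 g) were pretreated with test drug or saline 15 min before nicotine at 2.5 mg/kg sc. Rectal temperature was taken before and 30 min after nicotine, and the change was calculated. Room temperature was 21–24 °C. AD₅₀ came from at least four doses, with at least 8 mice per dose.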"}, "Mus musculus [7]": {"test_system": "Mus musculus", "assay": "Smoke cessation activity in sc dosed ICR mouse assessed as inhibition of nicotine-induced antinociception administered 15 mins before nicotine challenge measured after 5 mins of nicotine infusion by hotplate assay", "format": "functional, organism-based", "method_in_brief": "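Male ICR mice (20–25 g) were pretreated with saline or test drug 15 min before nicotine at 2.5 mg/kg sc. They were tested 5 min later on a 55 °C hot plate (40 s cutoff), and the result was expressed as %MPE. AD₅₀ came from at least four doses, with at least 8 mice per dose.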"}, "[8]": {"biological_target": "Sodium-dependent noradrenaline transporter (Homo sapiens, UniProt P23975)", "sequence (P23975 whole entry)": "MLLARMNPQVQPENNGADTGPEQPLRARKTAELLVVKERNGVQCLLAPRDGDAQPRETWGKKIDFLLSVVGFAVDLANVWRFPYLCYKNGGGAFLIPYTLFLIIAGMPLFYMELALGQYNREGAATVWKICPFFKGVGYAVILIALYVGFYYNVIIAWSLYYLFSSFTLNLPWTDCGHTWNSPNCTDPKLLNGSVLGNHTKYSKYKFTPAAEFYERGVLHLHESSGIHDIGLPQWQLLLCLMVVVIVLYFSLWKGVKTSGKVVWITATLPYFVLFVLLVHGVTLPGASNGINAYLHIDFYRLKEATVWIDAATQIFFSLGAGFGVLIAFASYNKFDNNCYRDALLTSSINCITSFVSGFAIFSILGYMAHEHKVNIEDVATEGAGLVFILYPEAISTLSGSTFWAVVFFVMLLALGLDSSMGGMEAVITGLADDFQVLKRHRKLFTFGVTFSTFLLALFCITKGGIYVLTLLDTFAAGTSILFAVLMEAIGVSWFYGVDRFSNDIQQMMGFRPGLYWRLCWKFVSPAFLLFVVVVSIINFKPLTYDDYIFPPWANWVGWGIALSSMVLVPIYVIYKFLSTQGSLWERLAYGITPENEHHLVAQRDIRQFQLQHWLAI", "assay": "Inhibition of [3H]norepinephrine reuptake at human NET expressed in HEK293 cells after 90 mins by scintillation counting", "format": "cell-based", "method_in_brief": "as §1"}, "[9]": {"biological_target": "Acetylcholine receptor; alpha1/beta1/delta/gamma (Homo sapiens, UniProt P02708+P07510+P11230+Q07001)", "sequence (P02708 whole entry)": "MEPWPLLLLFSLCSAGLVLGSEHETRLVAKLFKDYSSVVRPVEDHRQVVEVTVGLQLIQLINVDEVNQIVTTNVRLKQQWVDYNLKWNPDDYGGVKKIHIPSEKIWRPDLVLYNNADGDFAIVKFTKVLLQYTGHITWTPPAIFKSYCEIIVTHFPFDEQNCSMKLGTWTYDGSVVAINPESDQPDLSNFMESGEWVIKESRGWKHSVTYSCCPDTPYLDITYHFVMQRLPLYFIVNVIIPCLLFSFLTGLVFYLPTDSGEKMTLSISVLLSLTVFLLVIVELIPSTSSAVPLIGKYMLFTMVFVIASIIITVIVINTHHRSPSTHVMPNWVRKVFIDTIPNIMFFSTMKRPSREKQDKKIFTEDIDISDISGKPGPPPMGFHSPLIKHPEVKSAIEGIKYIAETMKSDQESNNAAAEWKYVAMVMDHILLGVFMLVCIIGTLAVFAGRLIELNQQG", "sequence (P07510 whole entry)": "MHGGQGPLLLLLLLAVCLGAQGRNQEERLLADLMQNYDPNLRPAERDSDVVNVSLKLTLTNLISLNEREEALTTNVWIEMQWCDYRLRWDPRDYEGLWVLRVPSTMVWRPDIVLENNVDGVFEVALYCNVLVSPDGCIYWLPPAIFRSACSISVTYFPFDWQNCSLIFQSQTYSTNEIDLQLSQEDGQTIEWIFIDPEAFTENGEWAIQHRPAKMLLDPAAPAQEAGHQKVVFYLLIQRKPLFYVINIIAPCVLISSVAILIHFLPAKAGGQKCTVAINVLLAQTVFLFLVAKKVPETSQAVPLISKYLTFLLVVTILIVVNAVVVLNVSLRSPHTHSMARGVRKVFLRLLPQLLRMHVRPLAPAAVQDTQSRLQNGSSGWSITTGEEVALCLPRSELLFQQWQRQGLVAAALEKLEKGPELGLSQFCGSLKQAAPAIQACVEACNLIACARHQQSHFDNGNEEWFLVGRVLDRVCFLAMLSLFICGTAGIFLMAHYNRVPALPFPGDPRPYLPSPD", "sequence (P11230 whole entry)": "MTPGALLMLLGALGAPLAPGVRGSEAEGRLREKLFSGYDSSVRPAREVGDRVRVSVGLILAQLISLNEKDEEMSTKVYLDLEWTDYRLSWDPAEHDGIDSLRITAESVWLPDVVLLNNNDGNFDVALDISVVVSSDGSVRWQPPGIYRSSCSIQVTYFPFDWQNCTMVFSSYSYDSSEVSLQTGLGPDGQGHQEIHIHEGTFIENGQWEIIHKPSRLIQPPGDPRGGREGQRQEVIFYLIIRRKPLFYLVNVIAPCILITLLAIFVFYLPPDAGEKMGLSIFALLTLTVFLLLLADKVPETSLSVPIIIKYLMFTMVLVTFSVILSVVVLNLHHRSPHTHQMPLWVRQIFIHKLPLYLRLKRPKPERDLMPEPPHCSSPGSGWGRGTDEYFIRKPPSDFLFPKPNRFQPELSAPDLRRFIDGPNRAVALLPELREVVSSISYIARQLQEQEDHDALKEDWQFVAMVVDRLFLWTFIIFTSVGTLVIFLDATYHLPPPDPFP", "sequence (Q07001 whole entry)": "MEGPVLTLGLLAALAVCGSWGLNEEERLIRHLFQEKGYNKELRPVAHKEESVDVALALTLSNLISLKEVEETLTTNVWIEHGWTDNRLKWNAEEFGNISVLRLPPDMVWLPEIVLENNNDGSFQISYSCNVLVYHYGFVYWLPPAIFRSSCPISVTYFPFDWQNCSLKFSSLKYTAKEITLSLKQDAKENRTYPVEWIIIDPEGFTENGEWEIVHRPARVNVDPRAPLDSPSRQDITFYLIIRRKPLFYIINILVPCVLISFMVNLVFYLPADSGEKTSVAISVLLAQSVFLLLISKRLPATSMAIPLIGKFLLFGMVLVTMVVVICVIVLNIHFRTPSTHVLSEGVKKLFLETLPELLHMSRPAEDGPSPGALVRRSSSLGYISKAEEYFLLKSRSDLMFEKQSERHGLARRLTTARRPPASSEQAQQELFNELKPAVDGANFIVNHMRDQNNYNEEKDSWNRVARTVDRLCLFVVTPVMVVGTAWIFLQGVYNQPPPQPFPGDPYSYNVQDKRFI", "assay": "Antagonist activity at alpha-1-beta-1-gamma-delta nicotinic receptor in human TE671 cells assessed as inhibition varbamylcholine-induced radiolabeled Rb+ influx at by liquid scintillation counting", "format": "functional, cell-based, TE-671", "method_in_brief": "(§3)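 ⁸⁶Rb⁺-loaded human cells were given a 5-min efflux with carbamylcholine at EC₈₀–EC₉₀ plus graded test ligand. Non-specific efflux, taken with 100 μM mecamylamine or buffer, was subtracted. IC₅₀ came from a Hill fit of three independent experiments, with SEM given as a multiplication factor.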"}, "[10]": {"biological_target": "T1, Neuronal acetylcholine receptor; alpha4/beta4 (Homo sapiens, UniProt P30926+P43681)", "T1 sequence (P30926 whole entry)": "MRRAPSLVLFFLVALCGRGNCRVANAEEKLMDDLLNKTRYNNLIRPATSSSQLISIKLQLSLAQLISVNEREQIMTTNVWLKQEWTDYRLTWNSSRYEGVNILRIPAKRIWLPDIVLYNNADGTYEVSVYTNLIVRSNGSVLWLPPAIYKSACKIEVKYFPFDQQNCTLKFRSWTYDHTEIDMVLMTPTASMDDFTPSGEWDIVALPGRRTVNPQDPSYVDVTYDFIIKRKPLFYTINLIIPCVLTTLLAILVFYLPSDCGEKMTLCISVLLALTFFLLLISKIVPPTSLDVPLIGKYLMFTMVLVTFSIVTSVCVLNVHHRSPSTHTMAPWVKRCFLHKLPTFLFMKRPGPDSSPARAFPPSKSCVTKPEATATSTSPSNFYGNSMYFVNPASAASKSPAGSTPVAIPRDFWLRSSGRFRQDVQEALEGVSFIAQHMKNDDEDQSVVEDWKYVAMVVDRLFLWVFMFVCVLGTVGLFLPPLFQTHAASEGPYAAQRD", "T1 sequence (P43681 whole entry)": "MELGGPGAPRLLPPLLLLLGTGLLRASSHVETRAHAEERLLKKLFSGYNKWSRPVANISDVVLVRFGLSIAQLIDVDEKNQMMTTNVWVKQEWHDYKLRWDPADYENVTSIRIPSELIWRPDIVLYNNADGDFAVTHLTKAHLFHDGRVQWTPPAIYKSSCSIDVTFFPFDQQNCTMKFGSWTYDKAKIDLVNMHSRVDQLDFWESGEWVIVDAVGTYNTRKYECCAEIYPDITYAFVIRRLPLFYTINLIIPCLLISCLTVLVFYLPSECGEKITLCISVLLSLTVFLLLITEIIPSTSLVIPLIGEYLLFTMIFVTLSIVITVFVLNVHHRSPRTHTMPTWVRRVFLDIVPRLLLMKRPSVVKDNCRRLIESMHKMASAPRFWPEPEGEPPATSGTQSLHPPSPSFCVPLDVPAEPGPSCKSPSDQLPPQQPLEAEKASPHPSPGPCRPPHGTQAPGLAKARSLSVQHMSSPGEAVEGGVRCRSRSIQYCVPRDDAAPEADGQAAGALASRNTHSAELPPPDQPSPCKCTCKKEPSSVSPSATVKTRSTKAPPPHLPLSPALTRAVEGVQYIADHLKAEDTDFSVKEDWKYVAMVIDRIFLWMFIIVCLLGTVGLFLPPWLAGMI", "assay": "Antagonist activity at alpha4beta4 nicotinic receptor in human SH-EP1 cells assessed as inhibition varbamylcholine-induced radiolabeled Rb+ influx at by liquid scintillation counting", "format": "functional, cell-based", "method_in_brief": "as §3"}, "[11]": {"biological_target": "T1, Neuronal acetylcholine receptor; alpha4/beta4", "assay": "Agonist activity at alpha4beta4 nicotinic receptor in human SH-EP1 cells assessed as induction of radiolabeled Rb+ influx at 0.005 to 100 uM by liquid scintillation counting", "format": "functional, cell-based", "method_in_brief": "as §2"}, "Mus musculus [12]": {"test_system": "Mus musculus", "assay": "Smoke cessation activity in sc dosed ICR mouse assessed as inhibition of nicotine-induced antinociception administered 15 mins before nicotine challenge measured after 5 mins of nicotine infusion by tail-flick assay", "format": "functional, organism-based", "method_in_brief": "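Radiant-heat tail-flick latency was read 5 min later (10 s cutoff; baseline 2–4 s) and expressed as %MPE. AD₅₀ came from at least four doses, with at least 8 mice per dose.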"}, "SH-SY5Y": {"test_system": "SH-SY5Y", "assay": "Selectivity ratio of IC50 for alpha3beta4 nicotinic receptor in human SH-SY5Y cells to IC50 for IC50 for human NET", "format": "cell-based"}, "Mus musculus [13]": {"test_system": "Mus musculus", "assay": "Toxicity in sc dosed ICR mouse assessed occurrence of convulsion", "format": "organism-based", "conditions": "in vivo"}, "SH-EP1": {"test_system": "SH-EP1", "assay": "Selectivity ratio of IC50 for alpha4beta2 nicotinic receptor in human SH-EP1 cells to IC50 for IC50 for human NET", "format": "cell-based"}}, "note": "Active and inactive are the calls of the source."}
{"smiles": "CCC[C@@H]1NC(C)(C)CO[C@@]1(O)c1cccc(Cl)c1", "values": [{"measurement": "Activity", "setting": "Mus musculus [1]", "result": "Non-toxic"}, {"measurement": "IC50", "setting": "[2]", "result": 0.03, "unit": "µM"}, {"measurement": "IC50", "setting": "[3]", "result": 4.13, "unit": "µM"}, {"measurement": "IC50", "setting": "Mus musculus [4]", "result": 4.7, "unit": "mg/kg"}, {"measurement": "Activity", "setting": "[5]", "result": "inactive"}, {"measurement": "IC50", "setting": "Mus musculus [6]", "result": "> 15", "unit": "mg/kg"}, {"measurement": "IC50", "setting": "Mus musculus [7]", "result": "> 15", "unit": "mg/kg"}, {"measurement": "IC50", "setting": "[8]", "result": 0.031, "unit": "µM"}, {"measurement": "IC50", "setting": "[9]", "result": 10, "unit": "µM"}, {"measurement": "IC50", "setting": "[10]", "result": 18, "unit": "µM"}, {"measurement": "Activity", "setting": "[11]", "result": "inactive"}, {"measurement": "IC50", "setting": "Mus musculus [12]", "result": 0.004, "unit": "mg/kg"}, {"measurement": "Ratio IC50", "setting": "SH-SY5Y", "result": 154}, {"measurement": "Activity", "setting": "Mus musculus [13]", "result": "Non-toxic"}, {"measurement": "Ratio IC50", "setting": "SH-EP1", "result": 240}]}
